Molecular target: T1, neutrophil elastase (NE) (Homo sapiens, UniProt P08246)
T1 sequence (P08246 30-267): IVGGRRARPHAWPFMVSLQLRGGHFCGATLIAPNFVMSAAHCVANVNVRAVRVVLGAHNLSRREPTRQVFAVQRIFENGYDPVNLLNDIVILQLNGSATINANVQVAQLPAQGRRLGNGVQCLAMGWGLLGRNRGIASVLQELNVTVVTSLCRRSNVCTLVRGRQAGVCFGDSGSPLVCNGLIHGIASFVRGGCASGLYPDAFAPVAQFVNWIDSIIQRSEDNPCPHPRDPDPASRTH
Test: Longitudinal NE digestion of rCBG and asialo-rCBG
Assay type: in vitro ADME
Details: rCBG/NE 25:1 (w/w), on ice, 480 s incubation period; trypsin digest, LC-MS/MS
Summary of the method: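 Recombinant CBG, native or desialylated with neuraminidase A (40 U, overnight, 37 °C), digested with NE at 25:1 (w/w) on ice for 15, 30, 60, 120, 240 and 480 s. Stopped with 1 mM PMSF (8 min, ice), reduced with DTT, alkylated with IAA, and trypsin-digested at 20:1 (w/w) overnight at 37 °C. LC-MS/MS tracked intact and cleaved RCL peptides (unoccupied, sialo- and asialo-O-glycosylated). Mean + SD, n = 3.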

B1: rCBG: Polyhistidine-tagged recombinant human CBG expressed in HEK293 cells (Sino Biological) (protein, UniProt P08185 23-405, looked up)
Corticosteroid-binding …: MDPNAAYVNMSNHHRGLASANVDFAFSLYKHLVALSPKKNIFISPVSISMALAMLSLGTCGHTRAQLLQGLGFNLTERSETEIHQGFQHLHQLFAKSDTSLEMTMGNALFLDGSLELLESFSADIKHYYESEVLAMNFQDWATASRQINSYVKNKTQGKIVDLFSGLDSPAILVLVNYIFFKGTWTQPFDLASTREENFYVDETTVVKVPMMLQSSTISYLHDSELPCQLVQMNYVGNGTVFFILPDKGKMNTVIAALSRDTINRWSAGLTSSQVDLYIPKVTISGVYDLGDVLEEMGIADLFTNQANFSRITQDAQLKSSKVVHKAVLQLNEEGVDTAGSTGVTLNLTSKPIILRFNQPFIIMIFDHFTWSSLFLARVMNPV
modifications: polyhistidine tag
Q: B1 was tested. Which “Effect of Thr345 O-glycans on NE proteolysis reaction” value did it give?
A: strongly inhibit

B2: asialo-rCBG: sialic acid-deficient glycoform of rCBG generated through exhaustive sialidase (neuraminidase A) treatment (protein, UniProt P08185 23-405, looked up)
Corticosteroid-binding …: MDPNAAYVNMSNHHRGLASANVDFAFSLYKHLVALSPKKNIFISPVSISMALAMLSLGTCGHTRAQLLQGLGFNLTERSETEIHQGFQHLHQLFAKSDTSLEMTMGNALFLDGSLELLESFSADIKHYYESEVLAMNFQDWATASRQINSYVKNKTQGKIVDLFSGLDSPAILVLVNYIFFKGTWTQPFDLASTREENFYVDETTVVKVPMMLQSSTISYLHDSELPCQLVQMNYVGNGTVFFILPDKGKMNTVIAALSRDTINRWSAGLTSSQVDLYIPKVTISGVYDLGDVLEEMGIADLFTNQANFSRITQDAQLKSSKVVHKAVLQLNEEGVDTAGSTGVTLNLTSKPIILRFNQPFIIMIFDHFTWSSLFLARVMNPV
modifications: His tag; desialylated by neuraminidase
Q: For B2, which “Effect of Thr345 O-glycans on NE proteolysis reaction” value is on record?
A: strongly inhibit

From PMC10784704 (The Journal of Biological Chemistry, 2023)
